# Assay results from ChEMBL document CHEMBL2202986, “Guaianolide sesquiterpene lactones, a source to discover agents that selectively inhibit acute myelogenous leukemia stem and progenitor cells” (J Med Chem, 2012).
# Tests used:
# [1] = Oral bioavailability in mouse at 150 mg/kg; format: ADME, organism-based; details: in vivo
# [2] = Mean retention time (0 to t) in mouse at 150 mg/kg, po; format: ADME, organism-based; set-up: dose 150 mg/kg, route oral; details: in vivo
# Method in brief: (§1)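 Male Kunming mice (20 2 g), fasted 12 h before dosing with water available, given DMAMCL as an aqueous solution po (n = 5). Blood was drawn from the orbital veins at set times. Plasma DMAMCL and MCL were followed, and parameters came from noncompartmental analysis.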
# [3] = test system: Mus musculus; test: Toxicity in BALB/c mouse assessed as pathological changes in liver at 500 mg/kg, po administered every day for 7 days by hematoxylin-eosin staining method; details: in vivo, 168 h
# [4] = Drug degradation in HEPES buffer at pH <5 assessed as release of MCL; format: physicochemical
# Method in brief: (§2)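 A 20 μL aliquot of prodrug solution was added to 980 μL HEPES buffer (pH 7.4, or below 5.0) and incubated at 37 °C. Samples were withdrawn over time, and prodrug and released parent were quantified by HPLC (mean, SD, n = 4).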
# [5] = Mean retention time (0 to infinity) in mouse at 100 mg/kg, iv; format: ADME, organism-based; set-up: dose 100 mg/kg, route intravenous; details: in vivo
# Method in brief: (§3)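 Male Kunming mice (20 2 g), fasted 12 h before dosing with water available, given DMAMCL as an aqueous solution iv (n = 5). Blood was drawn from the orbital veins at set times. DMAMCL and MCL in plasma were measured, and parameters were derived by a noncompartmental model.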
# [6] = Mean retention time (0 to t) in mouse at 100 mg/kg, iv; format: ADME, organism-based; set-up: dose 100 mg/kg, route intravenous; details: in vivo; method in brief: as §3
# [7] = AUC (0 to t) in mouse at 100 mg/kg, iv; format: ADME, organism-based; set-up: dose 100 mg/kg, route intravenous; details: plasma; method in brief: as §3
# [8] = Cmax in mouse at 150 mg/kg, po; format: ADME, organism-based; set-up: dose 150 mg/kg, route oral; details: in vivo; method in brief: as §1
# [9] = Cytotoxicity against human HL60/A cells after 18 hrs by annexin-V labeling-based flow cytometry; format: functional, cell-based
# [10] = Volume of distribution in mouse at 100 mg/kg, iv; format: ADME, organism-based; set-up: dose 100 mg/kg, route intravenous; details: in vivo
# Method in brief: (§4)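 Male Kunming mice (20 2 g) were fasted 12 h with water available. An aqueous solution was dosed po (150 mg/kg) or iv (100 mg/kg), n = 5 per route. Blood was drawn from the orbital veins at set times to measure DMAMCL and released MCL. Parameters come from a noncompartmental model and are given as mean with SD.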
# [11] = test system: Mus musculus; test: Toxicity in BALB/c mouse assessed as pathological changes in liver at 1000 mg/kg, po administered as single dose by hematoxylin-eosin staining method; format: organism-based; set-up: dose 1000 mg/kg, route oral; details: in vivo
# Method in brief: (§5)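 BALB/c mice, 16 in total (8 male, 8 female). DMAMCL was given by gavage as an aqueous solution, either 1000 mg/kg once or 500 mg/kg every day for seven doses. Controls were untreated and water-vehicle mice. Mice were killed 1 week after dosing. Heart, liver, spleen, lung and kidney were fixed in 10% neutral-buffered formalin, paraffin-embedded, cut into 3 μm sections, H&E-stained and examined microscopically for gross morphology.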
# [12] = test system: Plasma; test: Drug metabolism in mouse plasma assessed as release of MCL; format: ADME, cell-free
# Method in brief: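 A 20 μL aliquot of prodrug solution was added to 980 μL blank mouse plasma and incubated at 37 °C. Prodrug and released parent drug concentrations were measured over time by HPLC (mean, SD, n = 4).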
# [13] = Cytotoxicity against human leukemia stem/progenitor cells assessed as cell viability at 5 uM after 18 hrs by annexin-V labeling-based flow cytometry; format: functional; details: in the assay text read “leukemia cells” for “leukemia stem/progenitor cells”, read-out: Activity
# Method in brief: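 Primary leukemia cells from AML patient blood were treated for 18 h in serum-free IMDM, then stained with CD34-APC and CD38-PECy7 for 30 min. After washing in cold PBS, cells were labelled with Annexin-V–FITC/PI for 15 min at room temperature and read by flow cytometry. Viability of total and CD34⁺ cells was normalized to untreated controls (mean, SD).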
# [14] = Cmax in mouse at 100 mg/kg, iv; format: ADME, organism-based; set-up: dose 100 mg/kg, route intravenous; details: in vivo; method in brief: as §3
# [15] = Toxicity in po dosed BALB/c mouse administered every day for 7 days; details: in vivo
# [16] = test system: Mus musculus; test: Volume of distribution in mouse at 150 mg/kg, po; format: ADME, organism-based; set-up: dose 150 mg/kg, route oral; details: in vivo; method in brief: as §4
# [17] = AUC (0 to t) in mouse at 150 mg/kg, po; format: ADME, organism-based; set-up: dose 150 mg/kg, route oral; details: plasma; method in brief: as §1
# [18] = Half life in mouse at 100 mg/kg, iv; format: ADME, organism-based; set-up: dose 100 mg/kg, route intravenous; details: in vivo; method in brief: as §3
# [19] = test system: Mus musculus; test: Toxicity in BALB/c mouse assessed as pathological changes in kidney at 500 mg/kg, po administered every day for 7 days by hematoxylin-eosin staining method; details: in vivo, 168 h
# [20] = Cytotoxicity against human leukemia stem/progenitor cells assessed as viable CD34+ cells at 10 uM after 18 hrs by annexin-V labeling-based flow cytometry; format: functional, CD34+ cell
# [21] = AUC (0 to infinity) in mouse at 100 mg/kg, iv; format: ADME, organism-based; set-up: time infinity, dose 100 mg/kg, route intravenous; details: plasma; method in brief: as §3
# [22] = Toxicity in po dosed BALB/c mouse administered as single dose; format: organism-based; details: in vivo
# Method in brief: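 Oral gavage of aqueous solution at a single dose of 1000 mg/kg. Untreated and water-vehicle mice served as controls; 16 mice in total (8 male/8 female). Mice were sacrificed 1 week after dosing. Heart, liver, spleen, lung and kidney were formalin-fixed, paraffin-embedded, sectioned at 3 μm, H&E-stained, and examined for gross morphology.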
# [23] = Antitumor activity against mixed-lineage human leukemia cells xenografted in NOD/SCID mouse assessed as reduction of CD45+CD33+ cells in bone marrow at 100 mg/kg, po qd administered every other day total of seven doses starting from 8 weeks post grafting measured on day 35 (reference value: 9.8 %); format: functional, Leukemia cell; set-up: scale not given: the % may be the effect or the level left
# [24] = Tmax in mouse at 150 mg/kg, po; format: ADME, organism-based; set-up: dose 150 mg/kg, route oral; details: in vivo; method in brief: as §1
# [25] = test system: Mus musculus; test: Toxicity in BALB/c mouse assessed as pathological changes in kidney at 1000 mg/kg, po administered as single dose by hematoxylin-eosin staining method; format: organism-based; set-up: dose 1000 mg/kg, route oral; details: in vivo
# Method in brief: (§6)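 BALB/c mice (16 in total, 8 male/8 female) were given aqueous DMAMCL by gavage as a single 1000 mg/kg dose or 500 mg/kg daily for seven doses. Water-only and untreated mice served as controls. One week later, tissues were fixed in 10% neutral-buffered formalin, embedded in paraffin, cut into 3 μm sections, stained with H&E and examined microscopically.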
# [26] = Cytotoxicity against human leukemia cells assessed as cell viability at 10 uM after 18 hrs by annexin-V labeling-based flow cytometry
# [27] = Drug degradation in HEPES buffer at pH 7.4 assessed as release of MCL up to 8 hrs; format: physicochemical; details: pH 7.4, 8 h; method in brief: as §2
# [28] = AUC (0 to infinity) in mouse at 150 mg/kg, po; format: ADME, organism-based; set-up: dose 150 mg/kg, route oral, time infinity; details: plasma; method in brief: as §1
# [29] = test system: Mus musculus; test: Toxicity in BALB/c mouse assessed as pathological changes in spleen at 500 mg/kg, po administered every day for 7 days by hematoxylin-eosin staining method; details: in vivo, 168 h
# [30] = test system: Mus musculus; test: Toxicity in BALB/c mouse assessed as pathological changes in heart at 1000 mg/kg, po administered as single dose by hematoxylin-eosin staining method; format: organism-based; set-up: dose 1000 mg/kg, route oral; details: in vivo; method in brief: as §6
# [31] = test system: Mus musculus; test: Toxicity in BALB/c mouse assessed as pathological changes in spleen at 1000 mg/kg, po administered as single dose by hematoxylin-eosin staining method; format: organism-based; set-up: dose 1000 mg/kg, route oral; details: in vivo; method in brief: as §5
smiles,measurement,setting,value
CC1=C2CC[C@@](C)(O)[C@@H]2[C@H]2OC(=O)[C@@H](CN(C)C)[C@@H]2CC1.Cl [DIMETHYLAMINOMICHELIOLIDE HYDROCHLORIDE],bioavailability,[1],75%
same,MRT last,[2],8.85 h
same,Activity,[3],Non-toxic
same,Drug degradation,[4],Not Active
same,MRT inf,[5],3.52 h
same,MRT last,[6],1.51 h
same,AUC(0-t),[7],43900 ng·h/mL
same,Cmax,[8],19 µg/mL
same,IC50,[9],21.5 µM
same,Vd,[10],88.2 L/kg
same,Activity,[11],Non-toxic
same,Drug metabolism,[12],Active
same,viability at 5 µM,[13],77.6%
same,Cmax,[14],92.9 µg/mL
same,MTD at 168 h,[15],500 mg/kg
same,Vd,[16],47.38 L/kg
same,AUC(0-t),[17],49600 ng·h/mL
same,half-life,[18],18.9 h
same,Activity,[19],Non-toxic
same,Activity,[20],60.4%
same,AUC(0-inf),[21],44800 ng·h/mL
same,MTD,[22],1000 mg/kg
same,Activity,[23],0.14%
same,Tmax,[24],0.19 h
same,Activity,[25],Non-toxic
same,viability at 10 µM,[26],64.9%
same,Drug degradation,[27],Active
same,AUC(0-inf),[28],50300 ng·h/mL
same,Activity,[29],Non-toxic
same,Activity,[30],Non-toxic
same,Activity,[31],Non-toxic
